Data from ChEMBL document CHEMBL1122758, “Studies of the mode of action of antitumor triazenes and triazines. 6. 1-Aryl-3-(hydroxymethyl)-3-methyltriazenes: synthesis, chemistry, and antitumor properties” (J Med Chem, 1984).

Assays:
[1] = system: Mus musculus; assay: Compound was evaluated in vivo for antitumor activity against TLX5S Lymphoma implanted mice and percentage increase in life span (%ILS(T/C)) was reported at a optimal dose of 20 mg/Kg; type: functional
[2] = In vitro biological stability and half-life was measured in Earl's buffer at a pH 7.4 of at 37 degree Centigrade; type: physicochemical
Method in brief: (§1)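 Decomposition was tracked by UV spectroscopy as the fall in absorbance over time at the compound's λmax. Half-life came from the slope of a log plot of extent of decomposition against time, assuming first-order kinetics. Line 4 used Earl's buffer (NaCl, NaHCO3, glucose, KCl, NaH2PO4, HCl to pH 7.4). Lines 5-11 used Sorensen's phosphate buffer, with KH2PO4 and Na2HPO4 mixed to the stated pH.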

[3] = In vitro biological stability and half-life was measured in phosphate buffer at a pH of 7.4 at 37 degree Centigrade; type: physicochemical; settings: pH 7.4; method in brief: as §1
[4] = In vitro biological stability and half-life was measured in phosphate buffer at a pH 7.5 of at 25 degree Centigrade; type: physicochemical; method in brief: as §1
[5] = In vitro biological stability and half-life was measured in phosphate buffer at a pH of 7.5 at 25 degree Centigrade; type: physicochemical; settings: pH 7.5; method in brief: as §1
[6] = system: Mus musculus; assay: Compound was evaluated in vivo for antitumor activity against TLX5R Lymphoma implanted mice and percentage increase in life span (%ILS(T/C)) was reported at a optimal dose of 5 mg/Kg five times daily
[7] = system: Mus musculus; assay: Compound was evaluated in vivo for antitumor activity against TLX5R Lymphoma implanted mice and percentage increase in life span (%ILS(T/C)) was reported at a optimal dose of 20 mg/Kg five times daily.; type: functional
[8] = In vitro biological stability and half-life was measured by HPLC in Earl's buffer at a pH of 7.4 at 37 degree Centigrade; type: physicochemical; settings: pH 7.4
Method in brief: (§2)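 Triazene incubated at 100 µg mL-1 in closed containers at 37 °C in pH 7.4 buffer: Earl's (NaCl, NaHCO3, glucose, KCl, NaH2PO4, HCl-adjusted) for line 1; 0.01 M Tris, HCl-adjusted, for line 2; Sorensen's KH2PO4/Na2HPO4 phosphate for line 3. Remaining triazene was followed by HPLC with 30% aqueous acetonitrile plus 0.1% diethylamine at 2 mL/min, and UV detection at the compound's λmax.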

[9] = In vitro biological stability and half-life was measured by HPLC in phosphate buffer at a pH of 7.4 at 37 degree Centigrade; type: physicochemical; settings: pH 7.4; method in brief: as §2
[10] = In vitro biological stability and half-life was measured by HPLC in TRIS buffer at a pH of 7.4 at 37 degree Centigrade; type: physicochemical; settings: pH 7.4; method in brief: as §2
[11] = In vitro biological stability and half-life was measured in phosphate buffer at a pH of 3.5 at 37 degree Centigrade; type: physicochemical; settings: pH 3.5; method in brief: as §1
[12] = In vitro biological stability and half-life was measured in phosphate buffer at a pH of 2.5 at 37 degree Centigrade; type: physicochemical; settings: pH 2.5; method in brief: as §1
[13] = In vitro biological stability and half-life was measured in phosphate buffer at a pH of 4.5 at 37 degree Centigrade; type: physicochemical; settings: pH 4.5; method in brief: as §1
[14] = In vitro biological stability and half-life was measured in phosphate buffer at a pH of 5.2 at 37 degree Centigrade; type: physicochemical; settings: pH 5.2; method in brief: as §1

Structure (SMILES): CN(CO)/N=N/c1ccc(C(N)=O)cc1
- ILS (T/C) [1]: 62%

Structure (SMILES): CCN=NNc1ccc(C#N)cc1
- half-life [2]: 18.3 min

Structure (SMILES): CC(=O)c1ccc(/N=N/N(C)CO)cc1
- half-life [3]: 14.5 min
- ILS (T/C) [1]: 72%

Structure (SMILES): CCN(CO)/N=N/c1ccc(C#N)cc1
- ILS (T/C) [1]: 0%

Structure (SMILES): CN(CO)/N=N/c1ccc(C#N)cc1
- ILS (T/C) [1]: 54%

Structure (SMILES): CCN=NNc1ccc(C(=O)OC)cc1
- half-life [4]: 9 min

Structure (SMILES): COC(=O)c1ccc(/N=N/N(C)CO)cc1
- half-life [3]: 12.6 min
- ILS (T/C) [1]: 120%
- half-life [5]: 22 min
- ILS (T/C) [6]: 0%

Structure (SMILES): C/N=N/Nc1ccccc1
- half-life [3]: 3.5 min

Structure (SMILES): CN/N=N/c1ccc(C(=O)OC)cc1
- half-life [3]: 12.1 min
- ILS (T/C) [1]: 87%
- half-life [5]: 35 min
- ILS (T/C) [7]: 4%

Structure (SMILES): CN=NNc1ccc(C(C)=O)cc1
- half-life [3]: 13.8 min
- half-life [8]: 66.6 min
- half-life [9]: 15.1 min
- half-life [10]: 36.2 min

Structure (SMILES): CCN(CO)N=Nc1ccc(C(=O)OC)cc1
- half-life [4]: 7 min

Structure (SMILES): CN=NNc1ccc(C#N)cc1
- half-life [2]: 99 min

Structure (SMILES): COC(=O)c1ccc(/N=N/N(C)C)cc1
- ILS (T/C) [1]: 58%
- half-life [5]: > 1440 min
- ILS (T/C) [7]: 0%

Structure (SMILES): CCN=NNc1ccc(C(C)=O)cc1
- half-life [8]: 15.1 min

Structure (SMILES): COC(=O)c1ccc(/N=N/N(C)COC(=O)c2ccccc2)cc1
- ILS (T/C) [1]: 31%
- half-life [5]: 26.5 min

Structure (SMILES): CC(=O)c1ccc(/N=N/N(C)C)cc1
- half-life [3]: > 1440 min
- half-life [11]: 11.8 min
- half-life [12]: 1.23 min
- half-life [13]: 108 min
- ILS (T/C) [1]: 65%
- half-life [14]: > 1440 min
- ILS (T/C) [7]: 0%
